# Hits are enriched below; roughly 6.8% of the tested compounds scored in any of these assays.
# HER2 expr 66K – inhibitors of human Her2 kinase expression; SKBR-3 HER2 protein level, AlphaScreen, 18-24 h; stronger effect = lower value; HER2 level % of control, % at 10 µM; 65,000 tested, 0.69% active;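 active means HER2 level under 5% of the carrier-only control; inconclusive means no clear call, values can overlap the other calls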;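 further: 100% = DMSO carrier and 0% = 500 nM PU-H71 HSP90 inhibitor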
# M1 antag – blocks the rat M1 muscarinic receptor response to acetylcholine; 64,000 tested, 3.4% active; B-score at 10 µM; CHO-M1 cells, Fluo-4 calcium, ACh EC80 antagonist mode; stronger effect = lower value;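 active means calcium fluorescence response, raw or row-and-column corrected B-score, differing from the plate sample mean either way at a set confidence level, mostly lower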
# Cdc25B block – inhibitors of human Cdc25B phosphatase; AID 368; inhibition, %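 (compounds tested at 10 µM final in the well)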; P30305; 65,000 tested, 0.1% active; recombinant Cdc25B, OMFP fluorescence Ex485/Em525; in the data active means inhibition above about 50%
# Target sequence (P30305 whole entry, looked up): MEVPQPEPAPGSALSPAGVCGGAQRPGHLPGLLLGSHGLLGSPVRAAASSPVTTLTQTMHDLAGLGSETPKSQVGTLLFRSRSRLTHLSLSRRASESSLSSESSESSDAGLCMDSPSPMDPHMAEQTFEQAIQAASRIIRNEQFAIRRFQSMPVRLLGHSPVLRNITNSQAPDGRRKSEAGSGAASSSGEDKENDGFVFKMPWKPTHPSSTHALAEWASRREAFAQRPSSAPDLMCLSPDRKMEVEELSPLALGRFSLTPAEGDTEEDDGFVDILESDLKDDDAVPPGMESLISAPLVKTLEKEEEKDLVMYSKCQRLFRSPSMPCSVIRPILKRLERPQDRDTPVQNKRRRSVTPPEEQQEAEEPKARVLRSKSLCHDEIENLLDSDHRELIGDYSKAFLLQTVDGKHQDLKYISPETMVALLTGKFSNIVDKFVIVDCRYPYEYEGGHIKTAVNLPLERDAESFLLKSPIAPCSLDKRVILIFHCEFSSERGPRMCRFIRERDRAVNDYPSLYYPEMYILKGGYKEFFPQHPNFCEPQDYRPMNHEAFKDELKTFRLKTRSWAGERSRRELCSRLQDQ
# HEK293 NFkB inh – lowers PMA/ionomycin-induced NF-kB signal in HEK293 cells; HEK-293 NF-kB luciferase reporter, luminescence; 62,000 tested, 0.21% active; inhibition, % at 3 µM;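 active means inhibition above the mean of all tested compounds plus 3 SD, cut at about 40% in these data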;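 further: 0% = stimulated DMSO wells and 100% = 10 µM reference inhibitor 5653914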
#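 Reagent: PMA plus ionomycin mix as NF-kB-activating stimulus. Assay system: NF-kB luciferase reporter HEK-293 cells. Technique: luminescence from luciferase substrate reagent. Incubation: 1 h compound pre-incubation, 16 h PMA/ionomycin at 37 °C. Benchmarks: DMSO only as uninhibited control, 10 µM reference inhibitor as full inhibition. Repeats: tested once.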
# M1 ag – agonists of M1 muscarinic receptor; CHO-M1 cells, Fluo-4 calcium fluorescence, agonist mode; stronger effect = higher value; B-score at 10 µM; 64,000 tested, 3% active; AID 626;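 active means fluorescence rise, raw or as B-score row- and column-corrected plate score, outside the 99.7% band of its plate's samples, either direction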
# MKP-1 inh – blocks human MKP-1 phosphatase activity. P28562. recombinant MKP-1, OMFP hydrolysis fluorescence. inhibition, %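 (compounds tested at a single concentration somewhere between 10 and 100 µM)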. 65,000 tested, 0.15% active;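 active means inhibition above about 50%, limit read from the data; inconclusive means inhibition over screen mean plus 3 SD, below that limit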;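 further: 0% = DMSO max control wells and 100% = wells with enzyme stopped by NaOH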
# M1 ag confirm – confirmation of rat M1 muscarinic receptor agonists; shares compounds with M1 ag; CHO-M1 cells, Fluo-4 calcium fluorescence, agonist mode; actives lie on both sides; fluorescence change (max-min) at 10 µM; 1,700 tested, 19% active; AID 1488;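 active means fluorescence change differs from the solvent-only DMSO control mean at a set confidence level in both duplicate runs; inconclusive means differs from solvent-only control mean in just one of two runs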;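 further: an EC20 dose of acetylcholine follows compound addition during the same imaging run; raw fluorescence intensity difference in instrument units with no normalization to controls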
# M4 agonist ctr – rat M4 muscarinic agonism, M1 counter-screen; shares compounds with M1 ag; CHO M4/Gqi5 cells, Fluo-4 calcium fluorescence, agonist mode; actives lie on both sides; fluorescence change (max-min) at 10 µM; 1,700 tested, 9% active; AID 1741;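 active means fluorescence change differing from the plate's solvent-only control wells at 99.7% confidence in both duplicates, whether higher or lower; inconclusive means differs from solvent controls in only one of two duplicates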
# An asterisk follows results filed as active; ? = inconclusive; / = not tested or not shown.
SMILES,HER2 expr 66K,M1 antag,Cdc25B block,HEK293 NFkB inh,M1 ag,MKP-1 inh,M1 ag confirm,M4 agonist ctr
CCOc1ccccc1CN(Cc1ccco1)S(=O)(=O)c1ccc(-n2cnnn2)c(OC)c1,86.0,-0.994,-40.4,22.4,-2.6,10.6,/,/
CCN1CCN(c2cc(C)c3cc(NC(=O)c4ccc(Br)o4)ccc3n2)CC1,111.7,-4.38*,-20.2,8.6,3.02*,1.0,-3.98,-52.5
O=C(Nc1cccc(NC(=O)c2ccc(-c3cccc(Br)c3)o2)c1)c1ccco1,90.0,-1.79,-12.1,-23.4,7.81*,16.1,?,-73.8
O=C(O)c1ccccc1-c1ccc(/C=c2\sc3nc4cc(Br)cnc4n3c2=O)o1,54.5,-0.467,/,/,52.8*,/,136*,?
CCOC(=O)c1oc2ccccc2c1NC(=O)c1cccc(OC)c1OC,111.1,-0.0415,-15.0,7.2,0.615,0.1,/,/
CC1Cc2ccccc2N1C(=O)c1cc2c(=O)n3ccccc3nc2n1C (configuration not stated),75.0,-0.578,9.8,-7.5,8.41*,17.2,-6.45,-11.9
CC1CCCCN1C(=O)Nc1cccc(Cl)c1 (configuration not stated),75.5,-19.4*,15.1,10.1,15.9*,5.2,?,-59
O=C1c2cccc3c(N4CCCCC4)ccc(c23)C(=O)N1c1ccccn1,71.9,-1.51,-5.1,-14.4,78.1*,-14.5,775*,819*
CCn1c(Cn2nnc(-c3ccccc3)n2)nnc1SCc1ccc(Cl)c(Cl)c1,89.9,0.139,-22.8,15.4,1.35,6.6,/,/
COc1ccc2[nH]c(=O)c(CN(CC3CCCO3)C(=O)Nc3ccc(F)cc3)cc2c1 (configuration not stated),81.6,-4.29*,-4.7,1.4,11.2*,18.3,-1.02,-20.7
COc1cc(Nc2cc(C)nc3ncnn23)cc(OC)c1OC,65.1,-0.684,-1.0,9.3,4.45*,1.7,?,-35.8
CCCCC(c1nnnn1Cc1ccco1)N1CCN(C(=O)c2ccco2)CC1 (configuration not stated),89.7,0.191,-6.6,5.6,-0.7,11.4,/,/
O=C(NCc1ccco1)c1cccn2c(=O)c3sccc3nc12,102.3,-3.22*,-7.0,11.8,2.9*,22.9,-17.9,-59.5
FC(F)(F)C(Oc1nc(NC2CCCCC2)nc(N2CCOCC2)n1)C(F)(F)F,135.9,-0.197,0.6,19.1,-0.748,11.2,/,/
c1cc(-c2nc3cc(Oc4ccc5oc(-c6ccncc6)nc5c4)ccc3o2)ccn1,103.8,0.216,4.8,13.5,1.94,9.0,/,/
CC(=O)N1C(C(=O)O)CSC1c1ccc(C)cc1 (configuration not stated),88.2,-0.838,1.4,6.0,1.74,3.3,/,/
O=C(Nc1cccc(-c2nc3cccnc3s2)c1)c1ccco1,55.5,-1.46,10.3,-3.7,5.98*,6.7,?,-50.1
COc1ccc(C2C(C#N)=C(N)SC(N)=C2C#N)cc1OC,110.4,-0.216,-20.0,/,38.1*,-29.9,-11.4,-50.7
COc1ccc(NC(=O)C2C(=O)N(C)C3(C)CC2c2ccccc2O3)cc1 (configuration not stated),108.7,0.538,-3.4,5.1,-0.736,-2.9,/,/
CCOC(=O)c1c(N)n(CCOC(=O)c2cccs2)c2nc3ccccc3nc12,48.9,-1.03,7.0,20.4,9.76*,4.3,-2.54,-36.5
C=CCn1c(Cc2cccs2)nnc1SCC(=O)c1cccc(Br)c1,76.3,/,2.9,25.5,/,-22.0,/,/
CCOc1ccc2[nH]c(=O)c(CN(CCO)C(=O)c3ccccc3F)cc2c1,90.0,0.016,-34.4,12.0,0.126,-9.4,/,/
CCOC(=O)C1CCCN(c2nc(C)nc3c2oc2ccccc23)C1 (configuration not stated),105.3,0.565,-4.9,5.1,1.81*,5.7,-8.25,-28.6
O=[n+]1c2c(n([O-])c3cc(F)c(N4CCCC4)cc31)CCC2,101.5,0.514,-5.8,-5.9,91.8*,6.2,632*,549*
COc1ccccc1CNC(=O)CN(c1ccc(C)cc1)S(=O)(=O)c1c(C)n[nH]c1C,76.7,0.779,2.1,15.6,0.81,11.3,/,/
SMILES,HER2 expr 66K,M1 antag,Cdc25B block,HEK293 NFkB inh,M1 ag,MKP-1 inh,M1 ag confirm,M4 agonist ctr
O=C(C1CCCN(S(=O)(=O)c2cccc3nsnc23)C1)N1CCN(c2ccccn2)CC1 (configuration not stated),72.9,-1.41,-9.9,1.2,3.15*,12.2,-7.62,-20
O=c1nc(-c2ccccc2)c2ccccc2[nH]1,89.8,-0.958,-4.0,21.6,0.034,-23.2,/,/
COC(=O)c1ccc2c(=O)n(CCC3=CCCCC3)c(SCC(=O)N3CCCC3)nc2c1,106.6,0.55,-9.6,10.3,-0.665,9.0,/,/
CCOC(=O)C1CCN(C(=O)c2cnn3c(C)cc(C)nc23)CC1,87.9,0.228,7.9,10.1,-0.473,7.0,/,/
CN(C(=O)c1cc2n(n1)C(C(F)(F)F)CC(c1ccco1)N2)c1ccc(OC(F)(F)F)cc1 (configuration not stated),69.8,0.722,-0.8,11.7,0.442,18.0,/,/
Cc1ccc2cc(C(c3nnnn3C(C)(C)C)N3CCCC3)c(=O)[nH]c2c1C (configuration not stated),84.9,0.538,8.6,15.4,-0.573,11.6,/,/
N#Cc1c(NC(=O)CSC2=NCCS2)sc2c1CCCC2,101.4,0.00884,-16.3,-2.6,-0.361,4.2,/,/
Cn1cnc2c1c(=O)n(CC(O)CO)c(=O)n2C (configuration not stated),106.7,0.084,-12.9,-2.5,0.371,-1.9,/,/
Cc1cc(C)c2cc3c(ccn3C3OC[C@H](O)[C@H](O)[C@H]3O)cc2n1 (some centres not stated),94.8,-0.622,-1.3,6.4,36.3*,-9.2,201*,156
Cc1ccc(S(=O)(=O)N2CCOCC2)cc1C(=O)Nc1ccc(-c2cn3ccsc3n2)cc1,86.0,-0.00625,-0.2,14.8,3.29*,38.0,-8.11,?
Cc1c(Cl)ccc2c1NC(=O)[C@]21N[C@@H](CCC(N)=O)[C@H]2C(=O)N(c3ccc(F)cc3)C(=O)[C@H]21,74.8,/,18.8,7.2,/,19.7,/,/
O=C(O)CCNc1cc2ccccc2cc1C(=O)O,123.5,0.41,26.0,-5.6,-0.52,10.9,/,/
Cc1nc2sc(C(c3ccccc3)N3CCN(C)CC3)c(O)n2n1 (configuration not stated),107.8,-0.456,7.2,6.9,0.0013,-4.5,/,/
COc1cccc(C2C=C(c3ccc(Br)s3)Nc3ncnn32)c1OC (configuration not stated),65.8,-0.959,10.9,15.1,17.6*,28.8,170*,156*
CCCCn1c(=NC(=O)c2ccc3c(c2)OCO3)c(C#N)cc2c(=O)n3cccc(C)c3nc21,51.8,-0.87,-5.8,8.4,13.1*,1.1,?,-43.6
